Results from ChEMBL document CHEMBL1153331, “Antitumour and antimalarial activity of artemisinin-acridine hybrids” (Bioorg Med Chem Lett, 2009).
Active and inactive are the calls of the source. The calls are words filed in the database; no cut-off is given here.

Key:
[1] = Cytotoxicity against human HT29-AK cells after 72 hrs by MTT assay; type: functional, cell-based
[2] = system: HL-60; assay: Cytotoxicity against human HL60 cells after 72 hrs by MTT assay; type: functional, cell-based; conditions: HL-60, 72 h
Summary of the method: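 MTT viability: 2.5 × 10^4 cells/well in triplicate, exposed to 0.01–100 µM compound for 72 h at 37 °C, 5% CO2; MTT 3 h at 37 °C, SDS/DMF lysis 4 h; absorbance 570 nm (reference 590 nm); expressed as % of vehicle-only cells; IC50 from individual inhibition curves; means of three experiments with SD.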

[3] = system: MCF7; assay: Cytotoxicity against human MCF7 cells after 72 hrs by MTT assay; type: functional, cell-based; conditions: MCF7, 72 h
[4] = system: Plasmodium falciparum; assay: Antimalarial activity after 48 hrs against chloroquine-sensitive Plasmodium falciparum 3D7 by [3H]hypoxanthine uptake; type: functional, organism-based
[5] = system: MDA-MB-231; assay: Cytotoxicity against human MDA-MB-231 cells after 72 hrs by MTT assay; type: functional, cell-based; conditions: MDA-MB-231, 72 h
[6] = system: Nucleic Acid; assay: Binding affinity to poy A-poly U RNA assessed as intercalation into double helix by circular dichroism analysis; type: nucleic-acid assay
[7] = system: Calf thymus DNA; assay: Binding affinity to calf thymus DNA by fluorimetric binding titration study; type: nucleic-acid assay; conditions: Bos taurus
[8] = system: Nucleic Acid; assay: Binding affinity to poy A-poly U RNA assessed as change in thermal melting temperature at compound to polynucleotide ratio of 0.3 at pH 7 by […]; type: nucleic-acid assay
Summary of the method: (§1)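 Thermal melting of ds-polynucleotides at r = [compound]/[polynucleotide] = 0.3, pH 7 Na cacodylate buffer 0.02 M (I = 0.005 M; poly A–poly T at I = 0.05 M); ΔTm reported, error ±0.5 °C.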

[9] = system: Calf thymus DNA; assay: Binding affinity to calf thymus DNA assessed as intercalation into double helix by circular dichroism analysis; type: nucleic-acid assay; conditions: Bos taurus
Summary of the method: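 CD spectra of ct-DNA (1 × 10^-5 mol dm^-3) titrated at various r = [compound]/[ctDNA], change followed at 280 nm; induced acridine CD band at ct-DNA 1 × 10^-4 mol dm^-3; pH 7 Na cacodylate buffer, I = 0.05 M.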

[10] = system: Nucleic Acid; assay: Binding affinity to poy A-poly U RNA by fluorimetric binding titration study; type: nucleic-acid assay
[11] = system: Nucleic Acid; assay: Binding affinity to poy A-poly T DNA assessed as change in thermal melting temperature at compound to polynucleotide ratio of 0.3 at pH 7 by […]; type: nucleic-acid assay; summary of the method: as §1
[12] = system: Calf thymus DNA; assay: Binding affinity to calf thymus DNA assessed as change in thermal melting temperature at compound to polynucleotide ratio of 0.3 at pH 7 by thermal melting analysis; conditions: Bos taurus
[13] = system: HL-60; assay: Induction of apoptosis in human HL60 cells assessed as induction of mitochondrial membrane depolarization at 1 uM by tetramethylrhodamine ethyl ester-based flow cytometry; type: functional, cell-based
Summary of the method: (§2)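 HL60 cells treated 24 h; 5 × 10^5 cells washed in HBSS, loaded with 50 nM TMRE in HBSS for 10 min at 37 °C; ≥500 cells read by flow cytometry on FL-2 to score depolarised mitochondria; mean ± SD of three independent experiments, Mann-Whitney U vs drug blank.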

[14] = system: HL-60; assay: Induction of apoptosis in human HL60 cells assessed as induction of mitochondrial membrane depolarization by tetramethylrhodamine ethyl ester-based flow cytometry; type: functional, cell-based; summary of the method: as §2
[15] = system: HL-60; assay: Induction of apoptosis in human HL60 cells assessed as accumulation at sub-G0/G1 phase at 10 uM after 24 hrs by propidium iodide-based flow cytometry; type: functional
Summary of the method: (§3)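 HL60 cells treated 24 h; 1 × 10^6 cells washed in HBSS, fixed in ice-cold 70% ethanol at −20 °C for 2 h, stained with PI (40 µg/mL) plus RNase 0.1 mg/mL and 3.8 mM sodium citrate in PBS, 30 min at 37 °C; ≥5000 cells read on FL-2; sub-G0/G1 fraction from DNA content; mean ± SD of three independent experiments, Mann-Whitney U vs drug blank.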

[16] = system: HL-60; assay: Induction of apoptosis in human HL60 cells assessed as accumulation at sub-G0/G1 phase after 24 hrs by propidium iodide-based flow cytometry; type: functional, cell-based; summary of the method: as §3
[17] = system: HL-60; assay: Induction of apoptosis in human HL60 cells assessed as caspase-3 activation after 24 hrs by Western blot analysis; type: functional, cell-based
Summary of the method: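 HL60 cells treated 24 h with 0.5, 1.0, 5 or 10 µM alongside untreated control; 3 × 10^6 cells washed and sonicated, protein by Bradford; 20 µg per lane denatured 3 min at 95 °C, resolved on 14% SDS–PAGE, transferred to nitrocellulose; read-out pro-caspase-3 (32 kDa) and processed active subunit.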

[18] = system: HL-60; assay: Induction of apoptosis in human HL60 cells assessed as induction of mitochondrial membrane depolarization at 10 uM after 24 hrs by tetramethylrhodamine ethyl ester-based flow cytometry; type: functional; summary of the method: as §2

| Structure (SMILES) | IC50 [1] [µM] | IC50 [2] [µM] | IC50 [3] [µM] | IC50 [4] [µM] | IC50 [5] [µM] | Activity [6] | Ks [7] [×10⁶ /M] | ΔTm [8] [°C] | Activity [9] | Ks [10] [×10⁶ /M] | ΔTm [11] [°C] | ΔTm [12] [°C] | Activity [13] | Activity [14] | Activity [15] [%] | Activity [16] | Activity [17] | Activity [18] [%] |
| --- | --- | --- | --- | --- | --- | --- | --- | --- | --- | --- | --- | --- | --- | --- | --- | --- | --- | --- |
| COc1ccc2nc3cc(Cl)ccc3c(N3CCN(C(=O)C[C@H]4O[C@@H]5O[C@@]6(C)CC[C@H]7[C@H](C)CC[C@@H]([C@H]4C)[C@@]57OO6)CC3)c2c1 | > 750 | 0.56 | 3.51 | 0.29 | 21.1 |  |  |  |  |  |  |  |  |  |  |  |  |  |
| COc1ccc2nc3cc(Cl)ccc3c(NCCNC(=O)C[C@H]3O[C@@H]4O[C@@]5(C)CC[C@H]6[C@H](C)CC[C@@H]([C@H]3C)[C@@]46OO5)c2c1 | 194 | 1.17 | 13.7 | 0.00596 | 49 | inactive | 1 | 2.4 | inactive | 1 | 0.6 | 3.1 |  |  |  |  |  |  |
| C[C@H]1[C@@H](O)O[C@@H]2O[C@@]3(C)CC[C@H]4[C@H](C)CC[C@@H]1[C@@]24OO3 [ARTENIMOL] | 16.1 |  | 45.2 | 0.0023 | 99.8 |  |  |  |  |  |  |  |  |  |  |  |  |  |
| COc1ccc2nc3cc(Cl)ccc3c(NCCCNC(=O)C[C@H]3O[C@@H]4O[C@@]5(C)CC[C@H]6[C@H](C)CC[C@@H]([C@H]3C)[C@@]46OO5)c2c1 | 9.91 | 3.08 | 11.8 | 0.0224 | 11.6 |  |  |  |  |  |  |  | Active | Dose-dependent effect | 57 | Dose-dependent effect | Dose-dependent effect | 98 |
| COc1ccc2nc3cc(Cl)ccc3c(NCCN)c2c1 | 6.57 | 12.5 |  |  | 8.12 |  | 1 | 2.2 |  | 1 | 2.9 | 9.3 |  |  |  |  |  |  |
| COc1ccc2nc3cc(Cl)ccc3c(NCCCCNC(=O)C[C@H]3O[C@@H]4O[C@@]5(C)CC[C@H]6[C@H](C)CC[C@@H]([C@H]3C)[C@@]46OO5)c2c1 | 247 | 1.58 | 11.7 | 0.0203 | 43.3 |  |  |  |  |  |  |  |  |  |  |  |  |  |
